According to ChEMBL document CHEMBL1155551, “First synthesis and antiprotozoal activities of divinyl sulfone-modified carbohydrates” (Bioorg Med Chem Lett, 2010):

Key:
Entamoeba histolytica = assay: Antiprotozoal activity against Entamoeba histolytica after 24 hrs by trypan blue assay; format: functional, organism-based
Summary of the method: (§1)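 Trophozoites kept in TYIS-33 medium, E. histolytica at 37 °C and E. invadens at 25 °C. About 5 × 10⁵ cells/mL exposed to compounds (10 mM stocks in DMSO) for 24 h, with DMSO as negative and metronidazole as positive control. Cells washed in PBS; live cells counted by hemocytometer with trypan blue. IC50 fitted from at least three experiments, each in triplicate.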

Entamoeba invadens = assay: Antiprotozoal activity against Entamoeba invadens after 24 hrs by trypan blue assay; format: functional, organism-based; summary of the method: as §1
MCF7 = assay: Cytotoxicity against human MCF7 after 36 hrs by MTT assay; format: cell-based; conditions: mcf7, 48 h, in the assay text read “48 hrs” for “36 hrs”
Summary of the method: (§2)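 MCF7 or AH927 cells seeded at 2 × 10³ per well under 5% CO2, 37 °C. After 36 h, compound added at concentrations ranging from 0 to 100, with untreated wells as control. Viability read by MTT after 48 h of treatment.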

[1] = Cytotoxicity against cat AH927 after 36 hrs by MTT assay; conditions: Felis catus, 48 h, in the assay text read “48 hrs” for “36 hrs”; summary of the method: as §2

Compound	IC50 (Entamoeba histolytica)	IC50 (Entamoeba invadens)	Activity (MCF7)	Activity [1]
C=CS(=O)(=O)C1=C[C@@H](OC)O[C@@H]1COC(c1ccccc1)(c1ccccc1)c1ccccc1	37.9 µM	25 µM	–	–
C=CS(=O)(=O)C1=C[C@H](OC)O[C@@H]1COCc1ccccc1	19.5 µM	9.3 µM	Non-toxic	Non-toxic
C=CS(=O)(=O)C1=C[C@@H](OC)O[C@@H]1COCc1ccccc1	24.4 µM	30.1 µM	–	–
C=CS(=O)(=O)C1=C[C@H](OC)O[C@@H]1COC(c1ccccc1)(c1ccccc1)c1ccccc1	32.9 µM	17 µM	–	–
Cc1ncc([N+](=O)[O-])n1CCO [METRONIDAZOLE]	2.5 µM	3 µM	–	–
